Reference: paper PMC9661475 (Journal of Medicinal Chemistry, 2022)
Values belong to the compound of their own block, whether it stands above or below them.

Legend:
[1] = system: EV-D68 VP1 expression; experiment: Western blot assay of viral VP1 in RD cells; format: cell-based, Enterovirus D68; settings: EV-D68-infected RD cells, MOI 0.01, 12 hpi
Procedure, shortened: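 RD cells (8.0 × 10^4 per well) were seeded and infected after 24 h with EV-D68 at MOI 0.01, with gradient-diluted test compound or DMSO, for 1.5 h. Cells were lysed in RIPA at 12 hpi. Equal protein was run on 10% SDS-PAGE, transferred to PVDF and blocked with 5% skim milk. Blots were probed with anti-EV-D68 and tubulin antibodies, then HRP secondaries, with ECL detection.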

[2] = Pharmacokinetic study in SD rats; format: in vivo; settings: male, rat, plasma, iv, 1 mg/kg
Procedure, shortened: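 Male SD rats (6–9 or 6–8 weeks old, depending on compound; n = 3) received a single iv dose of 1 mg/kg. The vehicle was 5% DMSO/5% Solutol HS-15/90% water or 5% DMSO/95% HP-β-CD in water. Jugular blood was taken into heparin at 0.083, 0.25, 0.5, 1, 2, 4, 6 and 24 h. Plasma, obtained by centrifugation at about 4 °C, was assayed by LC-MS/MS.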

[3] = system: EV-D68; experiment: Plaque formation assay in RD cells; format: cell-based, Enterovirus D68; settings: concentration of 1 μM
Procedure, shortened: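 RD cells grown overnight received serially diluted virus stock plus test compound for 1.5 h. The supernatant was then removed and replaced with a 2× DMEM overlay containing 2% low-melting agarose.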

[4] = system: EV-D68 VP1 expression; experiment: Immunofluorescence assay of viral VP1 in RD cells; format: cell-based, Enterovirus D68; settings: EV-D68-infected RD cells, MOI 1, 12 h
Procedure, shortened: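 RD cells were infected with EV-D68 at MOI 1 in the presence of test compound for 12 h. They were then fixed with 4% formaldehyde for 30 min, permeabilized with 0.1% Triton X-100 for 30 min and blocked with 5% bovine serum. Staining used rabbit anti-VP1 with an Alexa-546 secondary and 1 μM Hoechst33342 for nuclei, followed by fluorescence microscopy imaging.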

[5] = system: EV-D68 strain STL-2014-12; experiment: CPE reduction assay, EV-D68 STL-2014-12 in RD cells; format: cell-based, Enterovirus D68; settings: for EC50: Enterovirus D, EVD68, RD, CPE assay, anti-EV-D68 activity; for anti-EV-D68 activity: running text on series 1 SAR
[6] = system: EV-D68; experiment: Time of drug addition assay; format: cell-based, Enterovirus D68; settings: 2 μM, RD cells, 0.01 MOI, viral load by qRT-PCR
[7] = system: EV-D68 virions; experiment: Thermoprotection assay; design: species or system Enterovirus D68; settings: 12.5 μM, heated 2 min, TCID50
Procedure, shortened: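 Virus (2 × 10^6 PFU/ml) was preincubated with test compound (12.5 μM) or DMSO for 30 min at 33 °C. It was then heated for 2 min at 37–59 °C and rapidly cooled to 4 °C. Residual titre was measured by TCID50 on RD cells: 10-fold virus dilutions, CPE scored after 72 h, Reed–Muench calculation.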

[8] = system: EV-D68 virions; experiment: Particle stability thermal release assay; design: species or system Enterovirus D68; settings: 10 μg/mL, 1.5 μg purified EV-D68, SYTO9
Procedure, shortened: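 Test compound (10 μg/mL) or DMSO was mixed with 1.5 μg EV-D68 and SYTO9 nucleic-acid dye, at 5% DMSO. The mixture was held at 33 °C for 15 min, then ramped from 25 to 99 °C. Fluorescence was recorded in triplicate at 1 °C steps, and melting temperature was taken from the negative first-derivative curve.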

[9] = system: various EV-D68 strains; experiment: CPE assay, various EV-D68 strains; format: cell-based; settings: Enterovirus D, EVD68
Procedure, shortened: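 RD cells (DMEM, 10% FBS, 37 °C, 5% CO2) were seeded at 1.5 × 10^4/well and grown for 24 h. They were infected with 100 TCID50 of strain STL-2014-12, US/KY/14-18953, US/MO/14-18947 or Fermon, plus test compound in 3-fold dilutions (0.01–200 μM) or DMSO, for 72 h at 37 °C. ATP was read by CellTiter-Glo luminescence and normalised to uninfected and infected controls. EC50 is the concentration giving a 50% ATP increase.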

[10] = Liver microsome stability assay, dog; format: in vitro ADME; settings: beagle, liver microsomes
Procedure, shortened: (§1)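 Test compound (1 μM final) was incubated at 37 °C with rat, beagle dog or human liver microsomes (0.5 mg/mL protein) and 1 mM NADPH, with a parallel no-NADPH control. Aliquots were quenched at 0, 5, 15, 30 and 60 min in solution containing internal standard, centrifuged at 4 °C and analysed by LC-MS/MS. t1/2 and intrinsic clearance were derived from compound depletion.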

[11] = Liver microsome stability assay, rat; format: in vitro ADME; settings: liver microsomes
Procedure, shortened: as §1

[12] = Liver microsome stability assay, human; format: in vitro ADME; settings: liver microsomes
Procedure, shortened: as §1

clearance at 24 h [2]: 106 ± 10 mL/min/kg
SMILES: CCc1nc(-c2cnc3ccc(-c4ccc(N)cc4)cc3c2)no1.Cl [Compound 21·HCl, 4-(3-(5-Ethyl-1,2,4-oxadiazol-3-yl)quinolin-6-yl)aniline Hydrochloride]
expression level of viral VP1 [1]: significantly inhibited the expression level of viral VP1 in a dose-dependent manner
replication of EV-D68 virus particles (plaque formation) [3]: significantly inhibited the replication of EV-D68 virus particles
expression level of viral VP1 [4]: significantly inhibited the expression level of viral VP1 in a dose-dependent manner

EC50 [5]: > 10 µM
SMILES: CCOC(=O)c1cnc2ccc(-c3cccc(N)c3)cc2c1 [Compound 11, Ethyl 6-(3-Aminophenyl)quinoline-3-carboxylate]

SMILES: Cl.Nc1ccc(-c2ccc3ncc(-c4noc(C(F)(F)F)n4)cc3c2)cc1 [19·HCl, 4-(3-(5-(Trifluoromethyl)-1,2,4-oxadiazol-3-yl)quinolin-6-yl)aniline Hydrochloride]
expression level of viral VP1 [1]: significantly inhibited the expression level of viral VP1 in a dose-dependent manner
replication of EV-D68 virus particles (plaque formation) [3]: significantly inhibited the replication of EV-D68 virus particles
expression level of viral VP1 [4]: significantly inhibited the expression level of viral VP1 in a dose-dependent manner

SMILES: CCOC(=O)c1cnc2ccc(-c3cn[nH]c3)cc2c1 [Compound 17, Ethyl 6-(1H-Pyrazol-4-yl)quinoline-3-carboxylate]
anti-EV-D68 activity [5]: complete loss of activity

SMILES: Cc1cc(CCCOc2c(C)cc(-c3noc(C(F)(F)F)n3)cc2C)on1 [Pleconaril, pleconaril, reference compound]
antiviral activity, drug added after 1 hpi (phases II and IV) [6]: same experimental results
antiviral activity, drug added at 0–1 h (phase I) and 0–14 h (phase III) [6]: same experimental results
thermal inactivation of virus at 55 °C [7]: significantly reduce the thermal inactivation
protection against viral particles (PaSTRy) [8]: almost no protection

SMILES: CCOC(=O)c1cnc2ccc(-c3ccc(C(N)=O)cc3)cc2c1 [Compound 18, Ethyl 6-(4-Carbamoylphenyl)quinoline-3-carboxylate]
anti-EV-D68 activity [5]: inactivation

EC50 [5]: > 10 µM
SMILES: CCCc1ccc(-c2ccc3ncc(C(=O)OCC)cc3c2)cc1 [Compound 10, Ethyl 6-(4-Propylphenyl)quinoline-3-carboxylate]

clearance at 24 h [2]: 64 ± 13.1 mL/min/kg
EC50 [9]: 50 to 100 nM
CLint scaled at 1 h, 1 µM [10]: 116 mL/min/kg
CLint scaled at 1 h, 1 µM [11]: 61.2 mL/min/kg
CLint scaled at 1 h, 1 µM [12]: 10.8 mL/min/kg
SMILES: Nc1ccc(-c2ccc3ncc(-c4noc(C(F)(F)F)n4)cc3c2)cc1 [Compound 19, 4-(3-(5-(Trifluoromethyl)-1,2,4-oxadiazol-3-yl)quinolin-6-yl)aniline]
antiviral activity, drug added after 1 hpi (phases II and IV) [6]: antiviral activity disappeared
antiviral activity, drug added at 0–1 h (phase I) and 0–14 h (phase III) [6]: significant antiviral activity
thermal inactivation of virus at 55 °C [7]: significantly reduce the thermal inactivation
virus activity at 57 °C [7]: maintained certain virus activity
increase in antiviral potency compared to compound 15 ([5]; EC50 ratio, STL-2014-12): ~10 fold
